Assay results: ChEMBL document CHEMBL4390654, “Microwave-assisted solid-phase synthesis of antisense acpP peptide nucleic acid-peptide conjugates active against colistin- and tigecycline-resistant E. coli and K. pneumoniae” (Eur J Med Chem, 2019)
Numbered stars: 1 amine (or outer) side, 2 acyl side, 3 side chain; on linkers, the order of the positions; unused ones are H or OH. Bridge positions count the residues as written; N and C are the ends. Square brackets hold non-standard residues; d marks the D form. Peptide text beside a SMILES is read from it. I, II: the chains in the order shown. * marks the point of attachment. X3 = CC[C@H](C)[C@@H](C(=O)*)N(C(=O)[C@H](CCCNC(=N)N)NC(=O)CCCCCNC(=O)[C@@H](N)CCCNC(=N)N)C(=O)[C@H](CCCNC(=N)N)NC(=O)CCCCCNC(=O)[C@@H](N)CCCNC(=N)N; Succinimide(1-C2H4CO,3-yl) = O=C1CC([*:1])C(=O)N1CCC(=O)[*:2]; X2 = O=C(OCCOCCN[*:1])[*:2]

Tests used:
Pseudomonas aeruginosa [1] = assay: Antibacterial activity against Pseudomonas aeruginosa PAO1 assessed as reduction in microbial growth incubated for 20 hrs; assay type: functional
Procedure, shortened: (§1)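 Broth microdilution MIC after a modified Hancock protocol for cationic peptides, in non-binding polystyrene plates. Inoculum ~2 × 10^5 CFU/mL in Mueller-Hinton broth with Mg²⁺ and Ca²⁺ at 4 mg/L each. Compounds dissolved in water, diluted in 0.01% acetic acid, 0.2% BSA (final), added as 10× aliquots. Covered plates incubated 20 h at 35 °C (± 2 °C) with shaking at 220 rpm. MIC read as lowest inhibiting concentration.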

Escherichia coli [2] = assay: Antibacterial activity against Escherichia coli lacking a functional SbmA assessed as reduction in microbial growth incubated for 20 hrs; procedure, shortened: as §1
Klebsiella pneumoniae [3] = assay: Antibacterial activity against multi-drug resistant Klebsiella pneumoniae NMI 3081/09 assessed as reduction in microbial growth incubated for 20 hrs; assay type: functional
Procedure, shortened: (§2)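 Broth microdilution MIC (modified Hancock protocol) in non-binding polystyrene plates. Inoculum ~2 × 10^5 CFU/mL in Mueller-Hinton broth with Mg²⁺ and Ca²⁺ at 4 mg/L each. Compounds dissolved in water, diluted in 0.01% acetic acid/0.2% BSA (final), added as 10× stocks. Covered plates incubated 20 h at 35 °C (± 2 °C) with 220 rpm circular shaking before MIC read.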

Escherichia coli [4] = assay: Antibacterial activity against multi-drug resistant Escherichia coli NMI 3898/15 assessed as reduction in microbial growth incubated for 20 hrs; assay type: functional; procedure, shortened: as §2
Klebsiella pneumoniae [5] = assay: Antibacterial activity against multi-drug resistant Klebsiella pneumoniae NMI 2697/14 assessed as reduction in microbial growth incubated for 20 hrs; assay type: functional; procedure, shortened: as §2
Escherichia coli [6] = assay: Antibacterial activity against multi-drug resistant Escherichia coli NMI 3548/14 assessed as reduction in microbial growth incubated for 20 hrs; assay type: functional; procedure, shortened: as §2
Acinetobacter baumannii [7] = assay: Antibacterial activity against Acinetobacter baumannii ATCC 19606 assessed as reduction in microbial growth incubated for 20 hrs; assay type: functional; procedure, shortened: as §1
[8] = Hemolytic activity against RBC (unknown origin) at 100 uM; assay type: ADME, cell-based, Erythrocyte; conditions: red blood cells (erythrocytes); read-out: Activity
Klebsiella pneumoniae [9] = assay: Antibacterial activity against Klebsiella pneumoniae ATCC 13883 assessed as reduction in microbial growth incubated for 20 hrs; assay type: functional; procedure, shortened: as §1
Escherichia coli [10] = assay: Antibacterial activity against Escherichia coli ATCC 25922 assessed as reduction in microbial growth incubated for 20 hrs; assay type: functional; procedure, shortened: as §2
Staphylococcus aureus = assay: Antibacterial activity against Staphylococcus aureus ATCC 29213 assessed as reduction in microbial growth incubated for 20 hrs; assay type: functional; procedure, shortened: as §1
[11] = Ratio of MIC for Escherichia coli lacking functional SbmA to MIC for Escherichia coli ATCC 25922
Pseudomonas aeruginosa [12] = assay: Antibacterial activity against multi-drug resistant Pseudomonas aeruginosa NMI 506/17 assessed as reduction in microbial growth incubated for 20 hrs; assay type: functional; procedure, shortened: as §2
[13] = Ratio of MIC for Escherichia coli ATCC 25922 to MIC against Escherichia coli NMI 3898/15; assay type: functional
Escherichia coli [14] = assay: Antibacterial activity against NDM-1 producing multi-drug resistant Escherichia coli NMI 5428/11 ST410 assessed as reduction in microbial growth incubated for 20 hrs; assay type: functional; conditions: NMI 5428/11 ST410, 20 h; procedure, shortened: as §2
Acinetobacter baumannii [15] = assay: Antibacterial activity against Acinetobacter baumannii NMI 3658/17 assessed as reduction in microbial growth incubated 20 hrs; assay type: functional; procedure, shortened: as §1
Pseudomonas aeruginosa [16] = assay: Antibacterial activity against Pseudomonas aeruginosa ATCC 27853 assessed as reduction in microbial growth incubated for 20 hrs; assay type: functional; procedure, shortened: as §1
Escherichia coli [17] = assay: Antibacterial activity against NDM-1 producing multi-drug resistant Escherichia coli NMI 3371/16 ST101 assessed as reduction in microbial growth incubated for 20 hrs; assay type: functional; conditions: NMI 3371/16 ST101, 20 h; procedure, shortened: as §2
Escherichia coli [18] = assay: Antibacterial activity against NDM-5 producing multi-drug resistant Escherichia coli NMI 636/15 ST405 assessed as reduction in microbial growth incubated for 20 hrs; assay type: functional; conditions: NMI 636/15 ST405, 20 h; procedure, shortened: as §2
[19] = ATCC 19606 = CIP 70.34 = JCM 6841, 20 h

Molecule | MIC (Pseudomonas aeruginosa [1]; PAO1, 20 h) [µg/mL] | MIC (Escherichia coli [2]) [µg/mL] | MIC (Klebsiella pneumoniae [3]; NMI 3081/09, 20 h) [µg/mL] | MIC (Escherichia coli [4]; NMI 3898/15, 20 h) [µg/mL] | MIC (Klebsiella pneumoniae [5]; NMI 2697/14, 20 h) [µg/mL] | MIC (Escherichia coli [6]; NMI 3548/14, 20 h) [µg/mL] | MIC (Acinetobacter baumannii [7]; [19]) [µg/mL] | hemolysis at 100 µM [8] [%] | MIC (Klebsiella pneumoniae [9]; ATCC 13883, 20 h) [µg/mL] | MIC (Escherichia coli [10]; ATCC 25922, 20 h) [µg/mL] | MIC (Staphylococcus aureus; ATCC 29213, 20 h) [µg/mL] | Ratio [11] | MIC (Pseudomonas aeruginosa [12]; NMI 506/17, 20 h) [µg/mL] | MIC (Escherichia coli [14]) [µg/mL] | MIC (Acinetobacter baumannii [15]; NMI 3658/17, 20 h) [µg/mL] | MIC (Pseudomonas aeruginosa [16]; ATCC 27853, 20 h) [µg/mL] | MIC (Escherichia coli [17]) [µg/mL] | MIC (Escherichia coli [18]) [µg/mL] | further results
CC[C@@H](C)[C@@H](NC(=O)[C@H]1CCCN1C(=O)[C@@H](CCCNC(=N)N)NC(=O)[C@H]1CCCN1C(=O)[C@@H](Cc1cnc[nH]1)NC(=O)[C@@H](CO)NC(=O)[C@H](NC(=O)[C@H]1CCCN1C(=O)[C@@H](CCCNC(=N)N)NC(=O)[C@H]1CCCN1C(=O)[C@@H](CO)NC(=O)[C@@H](Cc1ccc(O)cc1)NC(=O)[C@H]1CCCN1C(=O)[C@@H](CCCNC(=N)N)NC(=O)[C@H]1CCCN1C(=O)[C@@H](CCCNC(=N)N)NC(=O)CCCCCNC(=O)[C@H](N)CCCNC(=N)N)[C@H](C)O)C(=O)N[C@H](CCCNC(=N)N)C(=O)N[C@@H](C(=O)N[C@H](CS)C(=O)N[C@@H](C(=O)N[C@H](CS)C(=O)N[C@H](C)C(=O)N[C@@H](C(=O)N[C@H](C)C(=O)N[C@H](CS)C(=O)N[C@@H](C(=O)N[C@@H](CS)C(=O)N[C@@H](C(N)=O)[C@H](C)O)[C@H](C)O)[C@H](C)O)[C@H](C)O)C(C)C | > 64 | > 64 | > 64 | > 64 | > 64 | 64 | > 64 | < 1 | 8 to 16 | > 64 | > 64 | > 16 |  |  |  |  |  |  | 
CC[C@H](C)[C@H](NC(=O)[C@@H]1CCCN1C(=O)[C@H](CCCNC(=N)N)NC(=O)[C@@H]1CCCN1C(=O)[C@H](Cc1cnc[nH]1)NC(=O)[C@H](CO)NC(=O)[C@@H](NC(=O)[C@@H]1CCCN1C(=O)[C@H](CCCNC(=N)N)NC(=O)[C@@H]1CCCN1C(=O)[C@H](CO)NC(=O)[C@H](Cc1ccc(O)cc1)NC(=O)[C@@H]1CCCN1C(=O)[C@H](CCCNC(=N)N)NC(=O)[C@@H]1CCCN1C(=O)[C@H](CCCNC(=N)N)NC(=O)CCCCCNC(=O)[C@@H](N)CCCNC(=N)N)[C@@H](C)O)C(=O)N[C@@H](CCCNC(=N)N)C(=O)N[C@H](C(=O)N[C@@H](CS)C(=O)N[C@H](C(=O)N[C@@H](CS)C(=O)N[C@@H](C)C(=O)N[C@H](C(=O)N[C@@H](C)C(=O)N[C@@H](CS)C(=O)N[C@H](C(=O)N[C@@H](CS)C(=O)N[C@H](C(N)=O)[C@@H](C)O)[C@@H](C)O)[C@@H](C)O)[C@@H](C)O)C(C)C | > 64 | > 64 | 8 | 4 | 32 | 1 to 2 | 64 | < 1 | 2 to 4 | 4 | > 64 | > 16 | > 64 | 1 | 32 | > 64 | 0.5 | 1 | Ratio [13]: 2 to 8
COLISTIN |  | 0.5 |  |  |  |  |  |  |  |  |  |  |  |  |  |  |  |  | MIC (Pseudomonas aeruginosa [1]): 0.5 µg/mL; MIC (Klebsiella pneumoniae [3]): 0.25 to 1 µg/mL; MIC (Pseudomonas aeruginosa [12]): > 16 µg/mL; MIC (Escherichia coli [4]): 2 to 4 µg/mL; MIC (Acinetobacter baumannii [15]): > 16 µg/mL; MIC (Klebsiella pneumoniae [5]): > 16 µg/mL; MIC (Escherichia coli [6]): 4 µg/mL; MIC (Pseudomonas aeruginosa [16]): 0.25 µg/mL; MIC (Acinetobacter baumannii [7]; ATCC 19606 = CIP 70.34 = JCM 6841): 0.25 µg/mL; MIC (Klebsiella pneumoniae [9]): 2 to 4 µg/mL; MIC (Escherichia coli [10]): 0.125 to 0.5 µg/mL; MIC (Staphylococcus aureus): > 16 µg/mL
CC[C@@H](C)[C@@H](NC(=O)[C@@H](CCCCN)NC(=O)[C@@H]([C@H](C)CC)N(C(=O)[C@@H](CCCNC(=N)N)NC(=O)CCCCCNC(=O)[C@H](N)CCCNC(=N)N)C(=O)[C@@H](CCCNC(=N)N)NC(=O)CCCCCNC(=O)[C@H](N)CCCNC(=N)N)C(=O)N[C@H](CC(C)C)C(=O)N[C@H](Cc1ccccc1)C(=O)N[C@H](CCC(N)=O)C(=O)N[C@H](CC(N)=O)C(=O)N[C@H](CCCNC(=N)N)C(=O)N[C@H](CCCNC(=N)N)C(=O)N[C@H](CCSC)C(=O)N[C@H](CCCCN)C(=O)N[C@H](Cc1c[nH]c2ccccc12)C(=O)N[C@H](CCCCN)C(=O)N[C@H](CCCCN)C(N)=O | 1 | 2 | 16 | 2 | 16 | 1 | 2 | < 1 | 4 | 2 to 4 | 2 to 4 |  | 4 | 1 to 2 | 2 | 2 | 2 | 2 | 
CC[C@H](C)[C@H](NC(=O)[C@H](CCCCN)NC(=O)[C@H]([C@@H](C)CC)N(C(=O)[C@H](CCCNC(=N)N)NC(=O)CCCCCNC(=O)[C@@H](N)CCCNC(=N)N)C(=O)[C@H](CCCNC(=N)N)NC(=O)CCCCCNC(=O)[C@@H](N)CCCNC(=N)N)C(=O)N[C@@H](CC(C)C)C(=O)N[C@@H](Cc1ccccc1)C(=O)N[C@@H](CCC(N)=O)C(=O)N[C@@H](CC(N)=O)C(=O)N[C@@H](CCCNC(=N)N)C(=O)N[C@@H](CCCNC(=N)N)C(=O)N[C@@H](CCSC)C(=O)N[C@@H](CCCCN)C(=O)N[C@@H](Cc1c[nH]c2ccccc12)C(=O)N[C@@H](CCCCN)C(=O)N[C@@H](CCCCN)C(=O)N[C@@H](CS)C(=O)N[C@H](C(=O)N[C@@H](CS)C(=O)N[C@@H](C)C(=O)N[C@H](C(=O)N[C@@H](C)C(=O)N[C@@H](CS)C(=O)N[C@H](C(=O)N[C@@H](CS)C(=O)N[C@H](C(N)=O)[C@@H](C)O)[C@@H](C)O)[C@@H](C)O)[C@@H](C)O (X3-KILFQNRRMKWKKCTCATACTCT-NH2) | 32 | 16 | > 64 | ≥ 64 | > 64 | 32 | 16 | < 1 | 8 | 16 | > 64 |  |  |  |  |  |  |  | 
CC[C@H](C)[C@H](NC(=O)[C@H](CCCCN)NC(=O)[C@H]([C@@H](C)CC)N(C(=O)[C@H](CCCNC(=N)N)NC(=O)CCCCCNC(=O)[C@@H](N)CCCNC(=N)N)C(=O)[C@H](CCCNC(=N)N)NC(=O)CCCCCNC(=O)[C@@H](N)CCCNC(=N)N)C(=O)N[C@@H](CC(C)C)C(=O)N[C@@H](Cc1ccccc1)C(=O)N[C@@H](CCC(N)=O)C(=O)N[C@@H](CC(N)=O)C(=O)N[C@@H](CCCNC(=N)N)C(=O)N[C@@H](CCCNC(=N)N)C(=O)N[C@@H](CCSC)C(=O)N[C@@H](CCCCN)C(=O)N[C@@H](Cc1c[nH]c2ccccc12)C(=O)N[C@@H](CCCCN)C(=O)N[C@@H](CCCCN)C(=O)N[C@@H](CSC1CC(=O)N(CCC(=O)NCCOCCOC(=O)N[C@@H](CS)C(=O)N[C@H](C(=O)N[C@@H](CS)C(=O)N[C@H](C(=O)N[C@H](C(=O)N[C@@H](C)C(=O)N[C@@H](CS)C(=O)N[C@@H](C)C(=O)N[C@@H](CS)C(=O)N[C@H](C(N)=O)[C@@H](C)O)[C@@H](C)O)[C@@H](C)O)[C@@H](C)O)C1=O)C(N)=O (stereo partly drawn) (I: X3-KILFQNRRMKWKKC-NH2 / II: [X2]CTCTTACACT-NH2; linker I:14-II:N via Succinimide(1-C2H4CO,3-yl)) | 32 | 32 | 8 to 16 | 16 | 16 to 32 | 4 to 8 | 16 | < 1 | 64 | 32 | > 64 |  |  |  |  |  |  |  | 
